Source: PubChem BioAssay AID588395 (Southern Research Specialized Biocontainment Screening …, 2011)
Calls of active or inactive are those of the source.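 The calls were made as follows: active = phage lysis blocked by at least 50% at any tested dose; inconclusive = replicate wells disagree with each other; inactive = the rest.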

Tested on: not listed separately
Experiment: inhibitors of K1F phage lysis, dose response, capsule biogenesis inhibitor project, E. coli UTI89, set 7 (AID 588395)
Details: E. coli UTI89 K1F phage lysis inhibition, OD600 3 h; at 100 µM (top of the series)
Outline: (§1)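 Assay system: E. coli UTI89 (K1) / Input: bacterial culture diluted 1:100 into each well / Medium: LB broth / Dosing: 0.78–100 µM final, 1% DMSO / Timing: 1.25 h pre-infection at 37 °C, 3 h phage exposure / Detection: OD600 absorbance / Read-out: inhibition of phage lysis from OD600 at 3 h post-infection / Repeats: duplicates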

Row | SMILES | inhibition of phage lysis
1 | O=C(Nc1nc2ccc(F)cc2s1)c1ccc(Br)o1 | 15.8% (inactive)
2 | COc1ccc2nc(NS(=O)(=O)c3ccc(Br)s3)sc2c1 | -0.42% (inactive)
3 | O=C(Nc1nc2ccc(C(F)(F)F)cc2s1)c1ccc(Br)cc1 | 2.13% (inactive)
4 | Cc1ccc(NC(=O)c2ccc3ncccc3c2)cc1 | 0% (inactive)
5 | COc1ccc2nc(NC(=O)c3ccc(C)s3)sc2c1 | -3.86% (inactive)
6 | Cc1ccc(C(=O)Nc2nc3ccccc3s2)s1 | -9.44% (inactive)
7 | O=C(Nc1nc2ccc(C(F)(F)F)cc2s1)c1ccc(Br)o1 | 1.64% (inactive)
8 | O=C(Nc1nc2ccc(Cl)cc2s1)c1ccc(Br)s1 | 6.12% (inactive)
9 | O=C(Nc1nc2ccccc2s1)c1ccc(Br)cc1 | 1.7% (inactive)
10 | COc1ccc2nc(NC(=O)c3ccc(Br)o3)[nH]c2c1 | 0.41% (inactive)
11 | O=C(Nc1nc2ccccc2s1)c1ccc(Br)o1 | 0% (inactive)
12 | Cc1ccc(C(=O)Nc2nc3ccc(Br)cc3s2)s1 | -11.1% (inactive)
13 | O=C(Nc1ccc(C(F)(F)F)cc1)c1ccc2ncccc2c1 | 2.46% (inactive)
14 | O=S(=O)(Nc1nc2ccc(Br)cc2s1)c1ccc(Br)s1 | 6.67% (inactive)
15 | O=C(Nc1nc2ccc(F)cc2s1)c1ccc(Br)s1 | 6.49% (inactive)
16 | O=C(Nc1nc2ccc(Br)cc2s1)c1ccc(Br)s1 | 18% (inactive)
17 | COc1ccc2nc(NC(=O)c3ccc(Br)s3)[nH]c2c1 | 0.85% (inactive)
18 | COC(=O)c1ccc(NC(=O)c2ccc3ncccc3c2)cc1 | 39.1% (inactive)
19 | O=C(Nc1nc2ccc(Cl)cc2s1)c1ccc(Br)o1 | -4.26% (inactive)
20 | COc1ccc2nc(NC(=O)c3ccc(Br)cc3)[nH]c2c1 | -2.55% (inactive)

Row | SMILES | inhibition of phage lysis
21 | O=C(Nc1nc2ccc(OC(F)(F)F)cc2s1)c1ccc(Br)o1 | -11.1% (inactive)
22 | COc1ccc2nc(NC(=O)c3ccc(Br)o3)sc2c1 | 41.7% (inactive)
23 | O=C(Nc1nc2ccc(Br)cc2s1)c1ccc(Br)cc1 | 2.55% (inactive)
24 | O=C(Nc1ccc(Br)cc1)c1ccc2ncccc2c1 | -0.43% (inactive)
25 | O=C(Nc1nc2ccc(F)cc2s1)c1ccc(Br)cc1 | -15.7% (inactive)
26 | COc1ccc2nc(NC(=O)c3cc(Br)c(Br)s3)[nH]c2c1 | -1.23% (inactive)
27 | COc1ccc(NC(=O)c2ccc3ncsc3c2)cc1 | 4.51% (inactive)
28 | O=C(Nc1nc2ccc(OC(F)(F)F)cc2s1)c1ccc(Br)cc1 | -15.3% (inactive)
29 | O=C(Nc1nc2ccc(Br)cc2s1)c1ccc(Br)o1 | 9.79% (inactive)
30 | O=S(=O)(Nc1nc2ccccc2s1)c1ccc(Br)s1 | -2.08% (inactive)
31 | COC(=O)c1ccc(NC(=O)c2ccc3ncsc3c2)cc1 | 9.02% (inactive)
32 | Cc1ccc(C(=O)Nc2nc3ccc(Cl)cc3s2)s1 | -2.05% (inactive)
33 | COc1ccc(NC(=O)c2ccc3ncccc3c2)cc1 | -4.29% (inactive)
34 | O=C(Nc1nc2ccc(OC(F)(F)F)cc2s1)c1ccc(Br)s1 | 1.91% (inactive)
35 | O=C(Nc1cccnc1)c1ccc2ncsc2c1 | 0.82% (inactive)
36 | O=C(Nc1nc2ccccc2s1)c1ccc(Br)s1 | -6.12% (inactive)
37 | COc1ccc2nc(NC(=O)c3ccc(Br)cc3)sc2c1 | 4.68% (inactive)
38 | O=C(Nc1nc2ccc(Cl)cc2s1)c1ccc(Br)cc1 | 12.9% (inactive)
39 | O=C(Nc1nc2ccc(C(F)(F)F)cc2s1)c1ccc(Br)s1 | 2.86% (inactive)

Tested on: E. coli UTI89 K1F phage lysis inhibition, OD600 3 h
Experiment: as above
Details: not given
Outline: as §1

Row | SMILES | IC50 [nM]
40 | O=C(Nc1ccncc1)c1ccc2ncsc2c1 | 1310
41 | COc1ccc2nc(NC(=O)c3ccc(Br)s3)sc2c1 | 2150
